Screens (PubChem BioAssay)
An excerpt weighted towards active compounds, which were near 3.5% of everything screened.
RGS4 act – potentiators or activators of RGS4 | HEK293 M3R/inducible RGS4, carbachol calcium flux Fluo4; hits give low values | hit rate 0.92% among 310,000 | B-score at 10 µM;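 active = B-score of the integrated calcium signal more than 4 SD below the library mean, with starting fluorescence not abnormally high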;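 note: negative B-score means reduced calcium response which marks RGS4 activation or potentiation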
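System: HEK293 FlpIn-TREx cells, stable M3R, doxycycline-inducible RGS4. Timing: overnight RGS4 induction, 30 min dye load 37 °C, 20 min compound RT. Also added: carbachol, ECmax concentration. Measured by: Fluo4 fluorescence kinetic imaging of calcium. Evaluation: integrated calcium ratio converted to B score.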
MrgX1 antag – human MrgX1 receptor antagonism, primary screen; Q96LB2; MRGX1-HEK293 calcium flux, Fluo-4, BAM8-22 antagonism; hits give low values; B-score at 10 µM; hit rate 1.3% among 310,000;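 active = calcium-response B-score plate-corrected more than 3 library SD below zero, starting fluorescence within 5 deviations, no agonist response on first addition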;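 note: peak minus trough fluorescence over baseline after final BAM8-22 challenge near maximal dose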
Target sequence (Q96LB2 whole entry, looked up): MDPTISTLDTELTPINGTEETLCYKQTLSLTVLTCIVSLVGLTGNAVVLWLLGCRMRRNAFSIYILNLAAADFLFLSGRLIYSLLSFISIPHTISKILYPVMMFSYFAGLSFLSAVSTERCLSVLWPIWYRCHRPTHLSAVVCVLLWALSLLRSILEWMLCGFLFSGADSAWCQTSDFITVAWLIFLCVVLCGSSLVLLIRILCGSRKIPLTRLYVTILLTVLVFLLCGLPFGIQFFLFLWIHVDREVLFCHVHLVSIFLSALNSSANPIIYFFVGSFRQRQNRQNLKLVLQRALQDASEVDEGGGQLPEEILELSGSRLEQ
MrgX1 ag – agonists of human MrgX1 receptor. hit rate 0.44% among 310,000. B-score at 10 µM. AID 588627. Q96LB2. MrgX1-HEK293 cells, Fluo-4 calcium fluorescence, agonist mode; hits give high values;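 active = calcium response B-score plate-corrected fluorescence ratio at least 3 library SD, with starting fluorescence B-score inside 5 SD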
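Assay system: MrgX1-expressing HEK293 cells / Amount: fifteen thousand cells per well / Doses: test compound in the initial addition of three / Timing: cells plated overnight, dye loaded 0.5 h 37 °C, 0.5 h room temperature / Technique: kinetic calcium dye fluorescence, Fluo-4 NW / Control set: positive and negative controls per plate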
RGS4 inh – human RGS4 inhibition; P49798; HEK293 M3R/RGS4 inducible, Fluo-4 calcium flux; hits give high values; triggered by carbachol at its EC20; B-score at 10 µM; hit rate 0.45% among 310,000;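 active = B-score, a plate-corrected calcium signal, over three deviations above library mean, with baseline fluorescence within five deviations of library mean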;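 note: RGS4 expression induced by doxycycline in cells with stable M3 receptor; B-score is computed from the integrated fluorescence ratio over baseline after carbachol; higher B-score means a larger calcium signal and so more RGS4 inhibition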
Target sequence (P49798 whole entry, looked up): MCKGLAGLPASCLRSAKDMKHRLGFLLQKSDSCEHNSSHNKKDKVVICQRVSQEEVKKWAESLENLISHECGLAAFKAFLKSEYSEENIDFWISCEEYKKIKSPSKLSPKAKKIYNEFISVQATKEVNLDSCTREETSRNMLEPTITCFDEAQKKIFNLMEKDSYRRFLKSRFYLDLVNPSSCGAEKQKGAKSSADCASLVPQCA
MrgX1 PAM – allosterically activates human MrgX1 receptor signaling; hit rate 0.63% among 310,000; B-score at 10 µM; MrgX1-HEK293, Fluo-4 calcium flux, FDSS; hits give high values; Q96LB2;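 active = plate-corrected calcium response at least 3 library SD above typical, normal starting fluorescence, not activating the receptor alone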;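 note: compound read alongside a low EC10 to EC30 dose of BAM8-22 agonist; peak minus trough fluorescence over baseline measured at the second addition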
MrgX1 PAM conf – reconfirmed allosteric activator of human MrgX1 receptor; MrgX1-HEK293, Fluo-4 calcium fluorescence, FDSS; activation (ratio percentage), % at 10 µM; shares compounds with MrgX1 PAM; hit rate 13% among 1,200;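 active = ratio at least 3 SD above the weak peptide control, stable starting fluorescence, no direct agonism earlier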;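 note: compound followed by low BAM8-22 agonist challenge near EC20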
MrgX1 ant reconf – confirmation of human MrgX1 receptor antagonists; shares compounds with MrgX1 antag; MrgX1-HEK293, BAM8-22 calcium flux, Fluo-4; hits give low values; remaining BAM8-22 calcium response % of control (hits give low values), % at 10 µM; hit rate 19% among 2,300; AID 602420;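 active = remaining agonist calcium response no higher than 100% minus 3 SD of agonist-only control wells, with starting fluorescence near control levels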;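 note: agonist BAM8-22 given at a near maximal EC90 to ECmax level; peak minus minimum fluorescence divided by baseline after agonist addition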
HEK293 Ca flux – activity in parental HEK293 cells lacking MrgX1. fluorescence ratio F(max-min)/F0 at 10 µM. Fluo-4 calcium fluorescence, FDSS. hit rate 2% among 4,000. shares compounds with MrgX1 antag;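 active = duplicate-averaged calcium fluorescence ratio at least three times the standard deviation of buffer wells, a nonspecific response in parental cells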
HEK293 Ca counter – MrgX1 allosteric activator counter-screen hit in parental HEK293 cells | parental HEK293 calcium flux, Fluo-4 fluorescence ratio; hits give high values | fluorescence ratio F(max-min)/F0 at 10 µM | hit rate 0.4% among 4,000 | shares compounds with MrgX1 antag;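 active = calcium fluorescence ratio, averaged over duplicates, at least 3 SD of the buffer-well ratio, meaning a nonspecific response in receptor-free cells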;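 note: untransfected parental HEK293 lacking MrgX1 used as counterscreen for MrgX1 allosteric activators; fluorescence change taken during the second addition on a kinetic imager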
HEK293 Ca cntr2 – activity in parental HEK293 cells lacking MrgX1 receptor | AID 624115 | shares compounds with MrgX1 antag | fluorescence ratio F(max-min)/F0 at 10 µM | hit rate 8.7% among 4,000 | Fluo-4 calcium fluorescence (FDSS); hits give high values;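 active = calcium fluorescence ratio at least three times the spread of buffer wells, meaning a non-specific response in parental cells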
The depositor's hits bear a star.

Results for COc1ccc(N2C(=O)C3CCCN3C2=S)cc1 (stereo unspecified) ?
RGS4 act: inactive; MrgX1 antag: inactive; MrgX1 ag: inactive; RGS4 inh: inactive; MrgX1 PAM: inactive

What do the screens show for `CCOc1ccccc1/C=N/OCC(=O)NCc1ccc(F)cc1`?
RGS4 act: inactive; MrgX1 antag: inactive; MrgX1 ag: inactive; RGS4 inh: inactive; MrgX1 PAM: inactive

What do the screens show for `CC12COC3(C(=O)Nc4ccccc4F)CC1CCC32C` (stereo unspecified)?
RGS4 act: inactive; MrgX1 antag: inactive; MrgX1 ag: inactive; RGS4 inh: inactive; MrgX1 PAM: inactive

What do the screens show for `Cc1ccsc1/C=C(\C#N)C(=O)NCCCN1CCOCC1`?
RGS4 act: inactive; MrgX1 antag: inactive; MrgX1 ag: inactive; RGS4 inh: inactive; MrgX1 PAM: 23.9*; MrgX1 PAM conf: inactive; HEK293 Ca flux: inactive; HEK293 Ca counter: inactive; HEK293 Ca cntr2: inactive

Results for Cc1c(-c2nc(N)nc(Nc3ccccc3)n2)oc2ccccc12 ?
RGS4 act: inactive; MrgX1 antag: inactive; MrgX1 ag: inactive; RGS4 inh: inactive; MrgX1 PAM: 19.7*; MrgX1 PAM conf: inactive; HEK293 Ca flux: inactive; HEK293 Ca counter: inactive; HEK293 Ca cntr2: inactive

How did O=C(Nc1ccc(S(=O)(=O)Nc2nccs2)cc1)c1cc(-c2ccccc2)nc2ccccc12 do in these assays?
RGS4 act: inactive; MrgX1 antag: inactive; MrgX1 ag: inactive; RGS4 inh: inactive; MrgX1 PAM: inactive

What do the screens show for `CN(C)CC#CCC(O)(c1ccccc1)c1ccccc1`?
RGS4 act: inactive; MrgX1 antag: inactive; MrgX1 ag: inactive; RGS4 inh: inactive; MrgX1 PAM: inactive

How did O=S(=O)(Nc1nc2ccccc2s1)c1ccc(Cl)s1 do in these assays?
RGS4 act: inactive; MrgX1 antag: -5.31*; MrgX1 ag: inactive; RGS4 inh: inactive; MrgX1 PAM: 9.12*; MrgX1 PAM conf: inactive; MrgX1 ant reconf: inactive; HEK293 Ca flux: inactive; HEK293 Ca counter: inactive; HEK293 Ca cntr2: inactive

How did Cc1ccc(-c2nc(CSCC(=O)N3CCCC3)c(C)o2)cc1 do in these assays?
RGS4 act: inactive; MrgX1 antag: inactive; MrgX1 ag: inactive; RGS4 inh: inactive; MrgX1 PAM: inactive

What do the screens show for `CC(C)(C)C(=O)NC1(C(F)(F)F)NC(=O)N(c2ccc(F)cc2)C1=O` (stereo unspecified)?
RGS4 act: inactive; MrgX1 antag: inactive; MrgX1 ag: inactive; RGS4 inh: inactive; MrgX1 PAM: inactive

Results for Cc1ccc(Cn2ncc3c(N4CCN(c5ccc(C)cc5)CC4)ncnc32)cc1 ?
RGS4 act: inactive; MrgX1 antag: inactive; MrgX1 ag: inactive; RGS4 inh: inactive; MrgX1 PAM: inactive

Results for Cc1nn2c(NCc3ccccn3)c3c(nc2c1-c1ccccc1)CCC3 ?
RGS4 act: inactive; MrgX1 antag: inactive; MrgX1 ag: inactive; RGS4 inh: inactive; MrgX1 PAM: inactive

How did CCCn1c(SCC(=O)Nc2cccc(C)n2)nnc1C(C)C do in these assays?
RGS4 act: inactive; MrgX1 antag: inactive; MrgX1 ag: inactive; RGS4 inh: inactive; MrgX1 PAM: 8.24*; MrgX1 PAM conf: inactive; HEK293 Ca flux: inactive; HEK293 Ca counter: inactive; HEK293 Ca cntr2: inactive

Results for O=C(COc1ccccc1Cl)NCCC1=CCCCC1 ?
RGS4 act: inactive; MrgX1 antag: inactive; MrgX1 ag: inactive; RGS4 inh: inactive; MrgX1 PAM: 17.5*; MrgX1 PAM conf: inactive; HEK293 Ca flux: inactive; HEK293 Ca counter: inactive; HEK293 Ca cntr2: inactive

What do the screens show for `COC(=O)/C=c1/s/c(=C(/C#N)C(=O)N2CCCCC2)n(-c2ccccc2)c1=O`?
RGS4 act: inactive; MrgX1 antag: inactive; MrgX1 ag: inactive; RGS4 inh: inactive; MrgX1 PAM: inactive

How did COc1ccc(-c2[nH]ncc2-c2cnn(-c3ccccc3)c2)c(O)c1 do in these assays?
RGS4 act: inactive; MrgX1 antag: inactive; MrgX1 ag: inactive; RGS4 inh: inactive; MrgX1 PAM: 9.42*; MrgX1 PAM conf: inactive; HEK293 Ca flux: inactive; HEK293 Ca counter: inactive; HEK293 Ca cntr2: inactive

Results for Cc1cccc(NC(=O)C2CCN(S(=O)(=O)c3c(C)nn(C)c3C)CC2)n1 ?
RGS4 act: inactive; MrgX1 antag: inactive; MrgX1 ag: inactive; RGS4 inh: inactive; MrgX1 PAM: inactive

Results for COC(=O)c1ccc(OC(=O)c2ccco2)cc1 ?
RGS4 act: inactive; MrgX1 antag: inactive; MrgX1 ag: inactive; RGS4 inh: inactive; MrgX1 PAM: inactive

Results for COc1ccc(-c2csc(=NCCO)n2-c2ccccc2)cc1 ?
RGS4 act: inactive; MrgX1 antag: -5.76*; MrgX1 ag: inactive; RGS4 inh: inactive; MrgX1 PAM: 8.75*; MrgX1 PAM conf: 19.9%*; MrgX1 ant reconf: inactive; HEK293 Ca flux: inactive; HEK293 Ca counter: inactive; HEK293 Ca cntr2: inactive

Results for COC(=O)Cc1cc(=O)n(-c2nc3ccccc3[nH]2)[nH]1 ?
RGS4 act: inactive; MrgX1 antag: inactive; MrgX1 ag: inactive; RGS4 inh: inactive; MrgX1 PAM: 15.1*; MrgX1 PAM conf: inactive; HEK293 Ca flux: inactive; HEK293 Ca counter: inactive; HEK293 Ca cntr2: inactive

Results for O=C(C1CCCN(S(=O)(=O)c2cccs2)C1)N1CCc2ccccc2C1 (stereo unspecified) ?
RGS4 act: inactive; MrgX1 antag: inactive; MrgX1 ag: inactive; RGS4 inh: inactive; MrgX1 PAM: 9.63*; MrgX1 PAM conf: inactive; HEK293 Ca flux: inactive; HEK293 Ca counter: inactive; HEK293 Ca cntr2: inactive
